Columns and labels:
[1] = biological target: T1, Type-1 angiotensin II receptor (Homo sapiens, UniProt P30556); test: Displacement of Europium-labeled angiotensin-2 from human AT1 receptor expressed in CHOK1 cell membranes after 120 mins by DELFIA
T1 sequence (P30556 whole entry): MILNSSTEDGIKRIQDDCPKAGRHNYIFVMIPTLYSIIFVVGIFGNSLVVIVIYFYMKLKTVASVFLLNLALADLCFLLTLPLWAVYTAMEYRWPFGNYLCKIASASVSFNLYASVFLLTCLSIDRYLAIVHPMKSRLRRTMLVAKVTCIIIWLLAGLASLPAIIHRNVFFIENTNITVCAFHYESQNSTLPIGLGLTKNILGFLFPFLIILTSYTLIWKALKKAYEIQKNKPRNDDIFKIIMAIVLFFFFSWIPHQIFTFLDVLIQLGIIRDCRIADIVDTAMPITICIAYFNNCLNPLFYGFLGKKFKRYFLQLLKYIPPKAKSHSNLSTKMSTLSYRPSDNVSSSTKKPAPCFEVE

[2] = test system: Rattus norvegicus; test: In vivo antagonist activity at AT1 receptor in Sprague-Dawley rat assessed as inhibition of angiotensin-2-induced pressor response at 3 mg/kg, iv treated for 5 mins at 15 mins post 2 doses of angiotensin-2 treatment at 15 minutes apart followed by ANP treatment and subsequent angiotensin-2 re-challenge after 60 mins relative to control; type: functional
Outline: (§1)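 Rat pharmacodynamic assay with intravenous dosing to exclude oral absorption. AT1 antagonism is read in the same animal as inhibition of the angiotensin-II-evoked pressor response. NEP inhibition is read as potentiation of ANP-induced elevation of urinary cGMP output, relative to vehicle.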

[3] = biological target: Neprilysin (Homo sapiens, UniProt P08473); test: Inhibition of NEP (unknown origin) preincubated for 10 mins followed by fluorogenic substrate addition and measured after 20 mins by fluorescence assay
Neprilysin, sequence (P08473 whole entry): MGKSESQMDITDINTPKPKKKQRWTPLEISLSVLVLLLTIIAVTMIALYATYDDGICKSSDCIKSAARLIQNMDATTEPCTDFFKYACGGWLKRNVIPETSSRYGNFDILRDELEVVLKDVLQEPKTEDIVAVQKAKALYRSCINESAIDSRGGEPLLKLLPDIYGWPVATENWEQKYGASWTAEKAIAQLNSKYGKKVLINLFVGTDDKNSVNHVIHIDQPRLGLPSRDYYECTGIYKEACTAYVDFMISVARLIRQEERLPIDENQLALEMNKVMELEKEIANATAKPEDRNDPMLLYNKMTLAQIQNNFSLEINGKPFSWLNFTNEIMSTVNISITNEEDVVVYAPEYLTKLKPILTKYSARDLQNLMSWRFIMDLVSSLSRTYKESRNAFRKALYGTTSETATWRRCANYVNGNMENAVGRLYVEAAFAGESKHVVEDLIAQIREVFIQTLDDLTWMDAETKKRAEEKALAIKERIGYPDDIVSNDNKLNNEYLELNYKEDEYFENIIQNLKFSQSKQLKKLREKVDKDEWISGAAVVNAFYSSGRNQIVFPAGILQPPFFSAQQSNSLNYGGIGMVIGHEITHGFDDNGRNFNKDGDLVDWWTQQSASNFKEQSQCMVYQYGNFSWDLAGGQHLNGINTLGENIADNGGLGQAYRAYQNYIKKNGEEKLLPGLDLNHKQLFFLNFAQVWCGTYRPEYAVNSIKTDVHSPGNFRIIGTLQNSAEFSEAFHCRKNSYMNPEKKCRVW

[4] = biological target: T2, Type-2 angiotensin II receptor (Homo sapiens, UniProt P50052); test: Displacement of Europium-labeled angiotensin-2 from human AT2 receptor expressed in CHOK1 cell membranes after 120 mins by DELFIA
T2 sequence (P50052 whole entry): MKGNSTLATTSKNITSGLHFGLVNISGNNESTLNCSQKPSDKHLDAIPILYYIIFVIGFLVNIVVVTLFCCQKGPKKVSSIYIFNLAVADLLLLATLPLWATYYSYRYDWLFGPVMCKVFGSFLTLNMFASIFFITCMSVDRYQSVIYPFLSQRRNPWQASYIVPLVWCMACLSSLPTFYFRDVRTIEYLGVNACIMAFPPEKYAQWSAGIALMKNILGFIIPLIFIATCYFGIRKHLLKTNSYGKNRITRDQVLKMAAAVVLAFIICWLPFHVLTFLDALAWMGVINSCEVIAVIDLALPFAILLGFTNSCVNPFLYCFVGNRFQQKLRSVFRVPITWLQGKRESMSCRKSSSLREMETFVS

[5] = organism: Homo sapiens; test: Selectivity ratio of IC50 for recombinant human ECE1 to IC50 for recombinant human NEP
[6] = organism: Homo sapiens; test: Selectivity ratio of Ki for human AT2 receptor to Ki for human AT1 receptor
[7] = biological target: Angiotensin-converting enzyme (Homo sapiens, UniProt P12821); test: Inhibition of recombinant human ACE using Mca-BK2 as substrate preincubated for 10 mins followed by fluorogenic substrate addition and measured after 20 mins by fluorescence assay
Angiotensin-converting enzyme, sequence (P12821 whole entry): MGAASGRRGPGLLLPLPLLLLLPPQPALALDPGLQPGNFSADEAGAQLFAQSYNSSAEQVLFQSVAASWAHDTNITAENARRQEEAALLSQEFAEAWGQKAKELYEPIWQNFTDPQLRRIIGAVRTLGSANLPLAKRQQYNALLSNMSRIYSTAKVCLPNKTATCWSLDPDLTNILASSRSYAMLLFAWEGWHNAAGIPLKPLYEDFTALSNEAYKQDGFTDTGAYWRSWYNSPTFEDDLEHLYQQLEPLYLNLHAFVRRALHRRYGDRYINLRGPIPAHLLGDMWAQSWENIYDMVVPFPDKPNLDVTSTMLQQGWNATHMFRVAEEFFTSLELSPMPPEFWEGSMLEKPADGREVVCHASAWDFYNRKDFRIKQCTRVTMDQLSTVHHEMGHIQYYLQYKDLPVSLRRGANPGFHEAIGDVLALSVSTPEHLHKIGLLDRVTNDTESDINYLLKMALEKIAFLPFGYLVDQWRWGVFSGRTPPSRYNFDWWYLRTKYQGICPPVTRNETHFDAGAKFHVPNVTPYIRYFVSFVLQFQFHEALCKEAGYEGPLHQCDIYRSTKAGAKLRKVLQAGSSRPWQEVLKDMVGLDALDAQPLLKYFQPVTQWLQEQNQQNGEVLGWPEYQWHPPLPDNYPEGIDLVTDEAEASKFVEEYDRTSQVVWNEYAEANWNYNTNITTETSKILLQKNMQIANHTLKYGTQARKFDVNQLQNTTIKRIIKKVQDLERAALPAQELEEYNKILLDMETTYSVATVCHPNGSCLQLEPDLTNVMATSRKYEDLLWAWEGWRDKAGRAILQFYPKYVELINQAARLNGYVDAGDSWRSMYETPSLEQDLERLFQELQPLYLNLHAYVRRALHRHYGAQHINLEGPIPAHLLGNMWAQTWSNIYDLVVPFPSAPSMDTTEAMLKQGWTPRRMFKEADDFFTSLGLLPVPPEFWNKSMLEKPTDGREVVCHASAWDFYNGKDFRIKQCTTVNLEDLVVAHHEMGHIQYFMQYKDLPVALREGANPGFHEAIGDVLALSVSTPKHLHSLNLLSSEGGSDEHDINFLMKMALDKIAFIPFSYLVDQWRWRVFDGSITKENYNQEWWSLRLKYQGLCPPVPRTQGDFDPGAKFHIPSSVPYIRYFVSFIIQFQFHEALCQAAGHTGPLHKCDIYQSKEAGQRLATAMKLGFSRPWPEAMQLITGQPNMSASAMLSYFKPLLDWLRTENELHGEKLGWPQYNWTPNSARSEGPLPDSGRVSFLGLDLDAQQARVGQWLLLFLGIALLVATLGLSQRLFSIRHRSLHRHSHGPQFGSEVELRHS

[8] = test system: Rattus norvegicus; test: Antihypertensive activity in spontaneously hypertensive rat assessed as reduction in mean arterial pressure administered via oral gavage in […] measured up to 24 hrs by telemetry method; type: functional
Outline: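 Conscious spontaneously hypertensive rats, dosed orally. Blood pressure is monitored by telemetry for 24 h after each dose. Sequential escalating doses of 3, 10, 30 and 100 mg/kg are given at 24 h intervals. Efficacy is the peak percent fall in MAP from baseline. Duration is the vehicle-adjusted % change in AUC over 24 h. Statistics: two-way ANOVA with Bonferroni post hoc.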

[9] = test system: Rattus norvegicus; test: Antihypertensive activity in DOCA salt-induced CD-1 rat model of hypertension assessed as reduction in blood pressure administered via oral gavage in ascending cumulative doses […] measured up to 24 hrs by telemetry method; type: functional
Outline: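 Conscious DOCA-salt hypertensive rats, a low-renin model, dosed orally. Reduction in blood pressure is followed over time. ED10 is the dose giving an average 10% reduction in the 24 h average MAP.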

[10] = biological target: T3, Type-1 angiotensin II receptor (Homo sapiens) (UniProt P30556); test: Antagonist activity at AT1 receptor (unknown origin) by inositol phosphate accumulation assay relative to control; type: functional
T3 sequence (whole entry): T1 sequence (P30556 whole entry)

[11] = biological target: T4, Endothelin-converting enzyme 1 (Homo sapiens, UniProt P42892); test: Inhibition of recombinant human ECE1
T4 sequence (P42892 whole entry): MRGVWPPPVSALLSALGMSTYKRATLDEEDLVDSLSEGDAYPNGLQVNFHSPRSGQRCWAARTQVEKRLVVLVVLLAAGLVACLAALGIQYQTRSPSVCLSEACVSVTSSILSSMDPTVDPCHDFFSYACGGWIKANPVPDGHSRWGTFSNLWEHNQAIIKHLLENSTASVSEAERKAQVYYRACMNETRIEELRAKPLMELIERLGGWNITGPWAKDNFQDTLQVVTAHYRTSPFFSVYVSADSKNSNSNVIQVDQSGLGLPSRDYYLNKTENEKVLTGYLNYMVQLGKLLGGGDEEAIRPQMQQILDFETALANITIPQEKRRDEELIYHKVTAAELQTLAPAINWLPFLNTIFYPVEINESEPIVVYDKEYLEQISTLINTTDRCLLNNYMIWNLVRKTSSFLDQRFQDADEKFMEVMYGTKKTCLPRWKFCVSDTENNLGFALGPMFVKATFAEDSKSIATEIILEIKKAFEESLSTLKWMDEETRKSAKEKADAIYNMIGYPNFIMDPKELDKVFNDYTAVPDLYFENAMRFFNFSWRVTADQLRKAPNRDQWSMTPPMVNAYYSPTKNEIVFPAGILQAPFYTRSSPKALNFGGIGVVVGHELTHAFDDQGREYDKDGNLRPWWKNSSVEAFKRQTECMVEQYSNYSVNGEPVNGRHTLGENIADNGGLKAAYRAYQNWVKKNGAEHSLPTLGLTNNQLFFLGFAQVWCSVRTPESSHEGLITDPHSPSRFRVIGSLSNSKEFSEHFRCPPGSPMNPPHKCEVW

[12] = test system: Rattus norvegicus; test: In vivo inhibition of NEP in Sprague-Dawley rat assessed as potentiation of ANP-induced elevation of urinary cGMP level at 3 mg/kg, iv treated for 5 mins at 15 mins post 2 doses of angiotensin-2 treatment at 15 minutes apart followed by ANP treatment measured up to 60 mins by EIA relative to control; type: functional; outline: as §1
[13] = biological target: aminopeptidase P (Xaa-Pro aminopeptidase, Homo sapiens); test: Inhibition of APP (unknown origin)

Ki [1]	SMILES	inhibition in vivo at 3 mg/kg [2]	other results
126 nM	CCCCc1nc(Cl)c(CNC(=O)[C@H](S)CC(C)C)n1Cc1ccc(-c2ccccc2C(=O)O)cc1	–	–
39.8 nM	CCCCc1nc(CC)c(CNC(=O)[C@@H](S)CC(C)C)n1Cc1ccc(-c2ccccc2C(=O)O)cc1	18%	–
5.01 nM	CCOc1nc(CC)c(CNC(=O)[C@@H](S)CC(C)C)n1Cc1cc(F)c(-c2ccccc2C(=O)O)cc1F	–	–
39.8 nM	CCCCc1nc(Cl)c(CNC(=O)C(CS)CC(C)C)n1Cc1ccc(-c2ccccc2C(=O)O)cc1 (racemic)	–	–
50.1 nM	CCCCc1nc(Cl)c(CNC(=O)C(CS)CC2CCCC2)n1Cc1ccc(-c2ccccc2C(=O)O)cc1 (racemic)	–	–
63.1 nM	CCCCc1nc(Cl)c(CNC(=O)[C@@H](S)CC(C)C)n1Cc1ccc(-c2ccccc2C(=O)O)cc1	–	–
7.94 nM	CCCCc1nc(CC(C)C)c(CNC(=O)[C@@H](CS)CC(C)C)n1Cc1ccc(-c2ccccc2C(=O)O)cc1	–	–
20 nM	CCCOc1nc(CC)c(CNC(=O)[C@@H](S)CC(C)C)n1Cc1ccc(-c2ccccc2C(=O)O)cc1	23%	–
0.794 nM	CCOc1nc(CC)c(CNC(=O)[C@@H](CS)CC(C)C)n1Cc1ccc(-c2ccccc2C(=O)O)cc1F	85%	–
158 nM	CCCCc1nc(Cl)c(CNC(=O)C(CS)Cc2ccc3ccccc3c2)n1Cc1ccc(-c2ccccc2C(=O)O)cc1 (racemic)	–	–
–	CCCCc1nc(Cl)c(CO)n1Cc1ccc(-c2ccccc2-c2nn[nH]n2)cc1 [LOSARTAN]	–	IC50 [3]: > 10000 nM
126 nM	CCCCc1nc(Cl)c(CNC(=O)C(CS)C(C)C)n1Cc1ccc(-c2ccccc2C(=O)O)cc1 (racemic)	–	–
2.51 nM	CCCOc1nc(CC)c(CNC(=O)[C@@H](CS)CC(C)C)n1Cc1ccc(-c2ccccc2C(=O)O)cc1	65%	–
1.26 nM	CCOc1nc(CC)c(CNC(=O)[C@@H](S)CC(C)C)n1Cc1ccc(-c2ccccc2C(=O)O)cc1F	76%	Ki [4]: 2510 nM; Ratio IC50 [5]: 120; Ratio Ki [6]: 2000; IC50 [7]: > 10000 nM; Activity [8]: Dose-dependent effect; ED10 [8]: 13 mg/kg; Activity [9]: Dose-dependent effect; ED10 [9]: 44 mg/kg; % IP accumulation [10]: < 5%; IC50 [11]: 79.4 nM; fold change (FC) [12]: 3.5; IC50 [13]: > 10000 nM
10 nM	CCCCc1nc(Cl)c(CNC(=O)CNC(=O)C(CS)Cc2ccccc2)n1Cc1ccc(-c2ccccc2-c2nnn[nH]2)cc1 (racemic)	–	–
10 nM	CCCCc1nc(Cl)c(CNC(=O)C(CS)CC(C)C)n1Cc1ccc(-c2ccccc2-c2nnn[nH]2)cc1 (racemic)	–	–
15.8 nM	CCCCc1nc(Cl)c(CNC(=O)[C@@H](CS)CC(C)C)n1Cc1ccc(-c2ccccc2C(=O)O)cc1	11%	–
251 nM	CCCCc1nc(Cl)c(CNC(=O)C(CS)CC2CCCCC2)n1Cc1ccc(-c2ccccc2C(=O)O)cc1 (racemic)	–	–
31.6 nM	CCCCc1nc(Cl)c(CNC(=O)C(CS)CC2CC2)n1Cc1ccc(-c2ccccc2C(=O)O)cc1 (racemic)	–	–
1.26 nM	CCOc1nc(CC)c(CNC(=O)[C@@H](CS)CC(C)C)n1Cc1ccc(-c2ccccc2C(=O)O)cc1	67%	–

Ki [1]	SMILES	inhibition in vivo at 3 mg/kg [2]	other results
–	CCCCc1nc(Cl)c(CO)n1Cc1ccc(-c2ccccc2-c2nnn[nH]2)cc1 [LOSARTAN]	67%	% IP accumulation [10]: 87%
5.01 nM	CCCCc1nc(CC)c(CNC(=O)[C@@H](CS)CC(C)C)n1Cc1ccc(-c2ccccc2C(=O)O)cc1	68%	–
100 nM	CCCCc1nc(Cl)c(CNC(=O)[C@H](CS)CC(C)C)n1Cc1ccc(-c2ccccc2C(=O)O)cc1	–	–
79.4 nM	CCCCc1nc(Cl)c(CNC(=O)C(CS)C(C)c2ccccc2)n1Cc1ccc(-c2ccccc2C(=O)O)cc1 (racemic)	–	–
5.01 nM	CCOc1nc(CC)c(CNC(=O)[C@@H](S)CC(C)C)n1Cc1ccc(-c2ccccc2C(=O)O)c(F)c1	57%	–
1.26 nM	CCOc1nc(CC)c(CNC(=O)[C@@H](CS)CC(C)C)n1Cc1ccc(-c2ccccc2C(=O)O)c(F)c1	–	–
126 nM	CCCCc1nc(Cl)c(CNC(=O)C(CS)CCCC)n1Cc1ccc(-c2ccccc2C(=O)O)cc1 (racemic)	–	–
15.8 nM	CCCCc1nc(Cl)c(CNC(=O)C(CS)Cc2ccccc2)n1Cc1ccc(-c2ccccc2-c2nnn[nH]2)cc1 (racemic)	–	–
50.1 nM	CCCCc1nc(C)c(CNC(=O)[C@@H](CS)CC(C)C)n1Cc1ccc(-c2ccccc2C(=O)O)cc1	–	–
6.31 nM	CCCCc1nc(C2CC2)c(CNC(=O)[C@@H](CS)CC(C)C)n1Cc1ccc(-c2ccccc2C(=O)O)cc1	55%	–
631 nM	CCCCc1nc(Cl)c(CNC(=O)C(CS)C(C)CC)n1Cc1ccc(-c2ccccc2C(=O)O)cc1 (racemic)	–	–
200 nM	CCCCc1nc(C)c(CNC(=O)[C@@H](S)CC(C)C)n1Cc1ccc(-c2ccccc2C(=O)O)cc1	–	–
398 nM	CCCCc1nc(Cl)c(CNC(=O)C(CS)Cc2ccc(-c3ccccc3)cc2)n1Cc1ccc(-c2ccccc2C(=O)O)cc1 (racemic)	–	–
398 nM	CCCCc1nc(Cl)c(CNC(=O)C(CS)Cc2cccc3ccccc23)n1Cc1ccc(-c2ccccc2C(=O)O)cc1 (racemic)	–	–
79.4 nM	CCCCc1nc(Cl)c(CNC(=O)C(CS)Cc2ccccc2)n1Cc1ccc(-c2ccccc2C(=O)O)cc1 (racemic)	–	–
126 nM	CCCCc1nc(Cl)c(CNC(=O)C(CS)CCC(C)C)n1Cc1ccc(-c2ccccc2C(=O)O)cc1 (racemic)	–	–
31.6 nM	CCCCc1nc(CC(C)C)c(CNC(=O)[C@@H](S)CC(C)C)n1Cc1ccc(-c2ccccc2C(=O)O)cc1	32%	–
6.31 nM	CCOc1nc(CC)c(CNC(=O)[C@@H](S)CC(C)C)n1Cc1ccc(-c2ccccc2C(=O)O)cc1	57%	–
50.1 nM	CCCCc1nc(Cl)c(CNC(=O)C(CS)CC(CC)CC)n1Cc1ccc(-c2ccccc2C(=O)O)cc1 (racemic)	–	–
31.6 nM	CCCCc1nc(C2CC2)c(CNC(=O)[C@@H](S)CC(C)C)n1Cc1ccc(-c2ccccc2C(=O)O)cc1	5%	–

SMILES	Ki [1]	inhibition in vivo at 3 mg/kg [2]	other results
O=C(O)CNC(=O)C(CS)Cc1ccccc1 (configuration not stated) [THIORPHAN]	> 10000 nM	–	–
